Bioassay records as filed in PubChem.
A selection: hits, their analogues and other compounds. The true share with any hit is near 2.3%.
ADAM10 inh = inhibitors of human ADAM10; recombinant ADAM10, EDANS/DABCYL FRET peptide cleavage, 3 h; inhibition, % at 7 µM; O14672; AID 720582; 0.62% of 370,000 active;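 active = inhibition above a per-campaign cutoff equal to the mean of compounds falling between control-based bounds plus 3 SD, cut at about 20% in these data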;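 also: 0% = DMSO wells while the 100% control is not disclosed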
ADAM17 inh = ADAM17 inhibition, QFRET primary screen; P78536; recombinant ADAM17, EDANS/DABCYL FRET peptide cleavage; inhibition, % at 6.95 µM; 0.83% of 370,000 active;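 active = inhibition above the mean of compounds lying between control limits plus 3 SD, set per campaign, cut at about 8.5% in these data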;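 also: 0% = DMSO-only wells as the low control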
PLCg1 inh = blocks human PLC-gamma1 enzyme activity; P19174; purified PLC-gamma1, fluorogenic substrate, fluorescence; inhibition, % at 12.2 µM; 0.84% of 370,000 active; AID 720700; in the data active = inhibition above about 9.5%
Tb MetRS inh = blocks T. brucei methionyl-tRNA synthetase activity | purified T. brucei MetRS, ATP depletion, Kinase-Glo luminescence | inhibition, % at 11.9 µM | 0.4% of 360,000 active | AID 624268;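 active = inhibition above a per-plate cutoff of the control wells' mean inhibition plus 3 SD, cut at about 5.5% in these data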;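 also: 0% = DMSO wells median and 100% = median of wells with control inhibitor compound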
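Dosing: 11.9 µM single point; system: parasite MetRS enzyme; technique: luminescence of leftover ATP; times: 15 min enzyme-compound preincubation, 2 h reaction, 10 min detection, 25 °C; replicates: each compound tested once; read-out basis: percent inhibition relative to median high and low control wells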
PLCb3 inh = inhibitors of human phospholipase C beta3. Q01970. Purified PLC-beta3, fluorogenic substrate, fluorescence. inhibition, % at 12.2 µM. 0.18% of 370,000 active. AID 720704; in the data active = inhibition above about 11%;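 also: 0% = median of compound wells on plate and 100% = full blocker control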
ADAM10 ctr = counter-screen for ADAM17 exosite inhibitors: inhibitors of human ADAM10; shares compounds with ADAM17 inh; recombinant ADAM10, EDANS/DABCYL FRET peptide cleavage, 3 h; inhibition, % at 6.95 µM; 47% of 2,900 active; AID 743256;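 active = mean inhibition over the triplicate runs exceeds the activity threshold set in the earlier primary screen, cut at about 20% in these data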;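 also: 0% = DMSO wells and 100% = marimastat wells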
ADAM17 confirm = human ADAM17 inhibition, confirmation. shares compounds with ADAM17 inh. recombinant ADAM17, EDANS/DABCYL QFRET peptide cleavage. inhibition, % at 6.95 µM. 65% of 2,900 active;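 active = mean inhibition across replicates above the hit cutoff set in the primary screen, cut at about 8.5% in these data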;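 also: 0% = DMSO wells and 100% = marimastat wells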
* = called active by the depositor.

`COc1cc2c(cc1NC(=O)CSc1nnc(-c3ccccc3C)n1Cc1ccco1)oc1ccccc12` gave ADAM10 inh 19, ADAM17 inh 10*, PLCg1 inh -1, PLCb3 inh 3, ADAM10 ctr 22* and ADAM17 confirm 15*.
`COc1ccc(C(O)c2ncc(-c3ccccc3C)[nH]2)cc1` (stereo unspecified) gave ADAM10 inh -7, ADAM17 inh -3, PLCg1 inh 0, Tb MetRS inh 1 and PLCb3 inh 2.
`CCN(CC)C(=O)C1CC(=O)N(c2ccc(F)c(Cl)c2)C1` (stereo unspecified) gave ADAM10 inh 7, ADAM17 inh 9.5*, PLCg1 inh 8, Tb MetRS inh 0, PLCb3 inh 7, ADAM10 ctr -5 and ADAM17 confirm -1.
NC(=NCCc1c[nH]c2ccccc12)NS(=O)(=O)c1ccc2ccccc2c1 was read as ADAM10 inh 15, ADAM17 inh 9.9*, PLCg1 inh 0, Tb MetRS inh 0, PLCb3 inh 1, ADAM10 ctr 18 and ADAM17 confirm 9.4*.
CC(C)(C)OC(=O)NCCCC[C@H](NC(=O)c1nc[nH]c1C(=O)NCc1ccccc1)C(=O)OC(C)(C)C was read as ADAM10 inh 17, ADAM17 inh 9.2*, PLCg1 inh 3, Tb MetRS inh 0, PLCb3 inh 2, ADAM10 ctr 35* and ADAM17 confirm 20*.
Screening O=c1[nH][nH]c(-c2ccccc2)c1C=Nc1ccc(C(F)(F)F)cc1 returned ADAM10 inh 13, ADAM17 inh 13*, PLCg1 inh 8, Tb MetRS inh -1, PLCb3 inh 3, ADAM10 ctr 14 and ADAM17 confirm 7.
`O=S(=O)(Nc1ccc(-c2csc(-c3ccccc3)n2)cc1)c1ccc(F)cc1` gave ADAM10 inh 16, ADAM17 inh 11*, PLCg1 inh -16, Tb MetRS inh 0, PLCb3 inh -19, ADAM10 ctr 20* and ADAM17 confirm 19*.
For CC(=O)OCC(=O)[C@@]12OC3(CCCC3)O[C@@H]1C[C@H]1[C@@H]3CCC4=CC(=O)C=C[C@]4(C)[C@@]3(F)[C@@H](O)C[C@@]12C the results were ADAM10 inh 19, ADAM17 inh 8.7*, PLCg1 inh 6, Tb MetRS inh -2, PLCb3 inh 0, ADAM10 ctr 8 and ADAM17 confirm 6.
For CC(C)(C)OC(=O)NCCCC[C@H](NC(=O)c1[nH]cnc1C(=O)Nc1ccc(CNC(=O)OC(C)(C)C)cc1)C(=O)OC(C)(C)C the results were ADAM10 inh 14, ADAM17 inh 7, PLCg1 inh -6 and PLCb3 inh -6.
For COC(=O)[C@]12C[C@H](CC(=O)NCCCCc3ccccc3)C(=O)N(Cc3cccc4ccccc34)C1=C[C@H](C1CCCC1)O[C@@H]2C the results were ADAM10 inh -13, ADAM17 inh -6, PLCg1 inh 3 and PLCb3 inh -7.
COc1ccc([N+](=O)[O-])cc1NC(=O)C(C)OC(=O)c1ccccc1C(=O)c1ccc(Cl)cc1 (stereo unspecified) was read as ADAM10 inh 13, ADAM17 inh 8.8*, PLCg1 inh 0, Tb MetRS inh 0, PLCb3 inh 3, ADAM10 ctr 46* and ADAM17 confirm 18*.
`CC(=O)c1cccc(-c2ccnc3c2CC(C(=O)Nc2cccc(C(F)(F)F)c2)O3)c1` (stereo unspecified) gave ADAM10 inh 5, ADAM17 inh 8.9*, PLCg1 inh 1, Tb MetRS inh 0, PLCb3 inh 1, ADAM10 ctr 14 and ADAM17 confirm 9.
`CCn1cc(CNC(=O)c2cccc([N+](=O)[O-])c2)c(C)n1` gave ADAM10 inh -8, ADAM17 inh -2, PLCg1 inh 3, Tb MetRS inh 0 and PLCb3 inh -4.
`CCn1c2c(c3cc(OCC(C)C)ccc31)CCCC2=O` gave ADAM10 inh -27, ADAM17 inh -10, PLCg1 inh -176, Tb MetRS inh 0 and PLCb3 inh -240.
O=C(Cc1ccccc1)N1CCN(C(=O)c2ccco2)CC1 was read as ADAM10 inh 1, ADAM17 inh -3, PLCg1 inh -1, Tb MetRS inh 0 and PLCb3 inh -1.
For CC(=O)Nc1ccc(NC(=O)C2C3CCC(C3)C2C(=O)O)cc1 (stereo unspecified) the results were ADAM10 inh 6, ADAM17 inh -5, PLCg1 inh 6, Tb MetRS inh 0 and PLCb3 inh -1.
For O=C(NC(=S)NNC(=O)c1cc2ccccc2cc1O)c1ccco1 the results were ADAM10 inh 17, ADAM17 inh 9.3*, PLCg1 inh -35, Tb MetRS inh 3, PLCb3 inh -37, ADAM10 ctr 4 and ADAM17 confirm 6.
Screening C[C@H](CO)N1C[C@H](C)[C@@H](CN(C)S(=O)(=O)c2ccc(F)cc2)Oc2ccc(NC(=O)Nc3ccc(C(F)(F)F)cc3)cc2C1=O returned ADAM10 inh 26*, ADAM17 inh 9.0*, PLCg1 inh 3, Tb MetRS inh 0, PLCb3 inh 1, ADAM10 ctr 37* and ADAM17 confirm 19*.
For Cc1cc(NC(=O)COC(=O)C(Nc2ccc(C(F)(F)F)cc2Cl)C(C)C)no1 (stereo unspecified) the results were ADAM10 inh 20, ADAM17 inh 10*, PLCg1 inh 1, Tb MetRS inh 0, PLCb3 inh 4, ADAM10 ctr 41* and ADAM17 confirm 24*.
For CCN(Cc1ccccc1)CC(O)COC(c1ccc(OC)cc1)c1ccc(OC)cc1 (stereo unspecified) the results were ADAM10 inh 4, ADAM17 inh 11*, PLCg1 inh 3, Tb MetRS inh 1, PLCb3 inh -5, ADAM10 ctr 3 and ADAM17 confirm 8.
For COc1ccccc1NC(=O)c1ccc(NC(=O)COC(=O)CCC2CCCC2)cc1 the results were ADAM10 inh 13, ADAM17 inh 9.4*, PLCg1 inh -4, Tb MetRS inh -1, PLCb3 inh -3, ADAM10 ctr 27* and ADAM17 confirm 15*.
Screening S=c1[nH]nc(-c2cccc(Cl)c2)n1CCN1CCCCC1 returned ADAM10 inh -4, ADAM17 inh 2, PLCg1 inh -1, Tb MetRS inh 0 and PLCb3 inh -1.
CN1CC(c2ccccc2)C2(SC(=S)N(Cc3ccco3)C2=O)C12C(=O)Nc1ccccc12 (stereo unspecified) was read as ADAM10 inh 26*, ADAM17 inh 10*, PLCg1 inh 0, Tb MetRS inh 0, PLCb3 inh 0, ADAM10 ctr 37* and ADAM17 confirm 24*.
For Cc1c(Cl)cccc1Nc1nc(N)nc(CSc2nc3ccccc3s2)n1 the results were ADAM10 inh 16, ADAM17 inh 9.5*, PLCg1 inh 0, Tb MetRS inh 1, PLCb3 inh -1, ADAM10 ctr 20 and ADAM17 confirm 11*.
